Laboratory results as given in ChEMBL document CHEMBL1147391, “Isolation of echinocystic acid-3-O-sulfate, a new triterpene, from Tetrapleura tetraptera, and evaluation of the mutagenic potential of molluscicidal extracts and isolates” (J Nat Prod, 1993).
The source made the active and inactive calls. The rule behind the calls is not given here.

Assays:
Salmonella typhimurium [1] = assay: Bactericidal activity against Salmonella Typhimurium […] assessed as survival at 0.3125 mg/ml after 48 to 60 hrs in absence of rat S9 liver homogenate relative to control; type: functional, organism-based; conditions: Salmonella enterica subsp. enterica serovar Typhimurium
Summary of the method: (§1)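 TM677 (pKM101) exposed to test substance in DMSO with or without S-9 from livers of Aroclor 1254-pretreated rats, 2 h at 37°, quenched with PBS, centrifuged, diluted and plated in triplicate without 8-azaguanine. Colonies scored after 48–60 h at 37°. Survival is expressed relative to a DMSO-only control after correction for dilution.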

Salmonella typhimurium [2] = assay: Bactericidal activity against Salmonella Typhimurium […] assessed as survival at 0.3125 mg/ml after 48 to 60 hrs in presence of rat S9 liver homogenate relative to control; type: functional, organism-based; conditions: Salmonella enterica subsp. enterica serovar Typhimurium, Liver S9 fraction; summary of the method: as §1
Salmonella typhimurium [3] = assay: Bactericidal activity against Salmonella Typhimurium […] assessed as survival at 0.625 mg/ml after 48 to 60 hrs in absence of rat S9 liver homogenate relative to control; type: functional, organism-based; conditions: Salmonella enterica subsp. enterica serovar Typhimurium; summary of the method: as §1
Salmonella typhimurium [4] = assay: Bactericidal activity against Salmonella Typhimurium […] assessed as survival at 0.625 mg/ml after 48 to 60 hrs in presence of rat S9 liver homogenate relative to control; type: functional, organism-based; conditions: Salmonella enterica subsp. enterica serovar Typhimurium, Liver S9 fraction; summary of the method: as §1
Salmonella typhimurium [5] = assay: Bactericidal activity against Salmonella Typhimurium […] assessed as survival at 1.25 mg/ml after 48 to 60 hrs in absence of rat S9 liver homogenate relative to control; type: functional, organism-based; conditions: Salmonella enterica subsp. enterica serovar Typhimurium; summary of the method: as §1
Salmonella typhimurium [6] = assay: Bactericidal activity against Salmonella Typhimurium […] assessed as survival at 1.25 mg/ml after 48 to 60 hrs in presence of rat S9 liver homogenate relative to control; type: functional, organism-based; conditions: Salmonella enterica subsp. enterica serovar Typhimurium, Liver S9 fraction; summary of the method: as §1
Salmonella typhimurium [7] = assay: Bactericidal activity against Salmonella Typhimurium […] assessed as survival at 5 mg/ml after 48 to 60 hrs in presence of rat S9 liver homogenate relative to control; type: functional, organism-based; conditions: Salmonella enterica subsp. enterica serovar Typhimurium, Liver S9 fraction; summary of the method: as §1
Salmonella typhimurium [8] = assay: Bactericidal activity against Salmonella Typhimurium […] assessed as survival at 5 mg/ml after 48 to 60 hrs in absence of rat S9 liver homogenate relative to control; type: functional, organism-based; conditions: Salmonella enterica subsp. enterica serovar Typhimurium; summary of the method: as §1
Salmonella typhimurium [9] = assay: Bactericidal activity against Salmonella Typhimurium […] assessed as survival at 2.5 mg/ml after 48 to 60 hrs in presence of rat S9 liver homogenate relative to control; type: functional, organism-based; conditions: Salmonella enterica subsp. enterica serovar Typhimurium, Liver S9 fraction; summary of the method: as §1
Salmonella typhimurium [10] = assay: Bactericidal activity against Salmonella Typhimurium […] assessed as survival at 2.5 mg/ml after 48 to 60 hrs in absence of rat S9 liver homogenate relative to control; type: functional, organism-based; conditions: Salmonella enterica subsp. enterica serovar Typhimurium; summary of the method: as §1
Biomphalaria glabrata [11] = assay: Molluscicidal activity against Biomphalaria glabrata assessed as mortality at 15 ppm after 24 hrs; type: functional
Summary of the method: (§2)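 Lab-bred B. glabrata (about 12 mm shell diameter), five snails per test, tested in duplicate at 21–22°. Samples dissolved in MeOH and diluted in dechlorinated tap water, final MeOH ≤1% v/v. Snails immersed 24 h, rinsed, then held 24 h in clean water. Death means no heartbeat under a dissecting microscope. Negative control was 1% MeOH.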

Salmonella typhimurium [12] = assay: Forward mutagenic activity in Salmonella Typhimurium […] assessed as mutant fraction at 0.3125 mg/ml after 2 hrs in absence of rat S9 liver homogenate; type: toxicity, organism-based; conditions: salmonella enterica subsp. enterica serovar typhimurium
Summary of the method: (§3)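 Forward mutation assay in S. typhimurium TM677 carrying pKM101, with or without Aroclor 1254-induced rat liver S-9 (9000×g). Substance in DMSO incubated with bacteria 2 h at 37°, quenched with PBS and plated in triplicate with and without 8-azaguanine, then grown 48–60 h at 37°. Mutant fraction is the mean 8-azaguanine-resistant colony count over the mean count without 8-azaguanine, corrected for dilution.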

Salmonella typhimurium [13] = assay: Forward mutagenic activity in Salmonella Typhimurium […] assessed as mutant fraction at 0.3125 mg/ml after 2 hrs in presence of rat S9 liver homogenate; type: toxicity, organism-based; conditions: salmonella enterica subsp. enterica serovar typhimurium; summary of the method: as §3
Salmonella typhimurium [14] = assay: Forward mutagenic activity in Salmonella Typhimurium […] assessed as mutant fraction at 0.625 mg/ml after 2 hrs in absence of rat S9 liver homogenate; type: toxicity, organism-based; conditions: salmonella enterica subsp. enterica serovar typhimurium; summary of the method: as §3
Salmonella typhimurium [15] = assay: Forward mutagenic activity in Salmonella Typhimurium […] assessed as mutant fraction at 0.625 mg/ml after 2 hrs in presence of rat S9 liver homogenate; type: toxicity, organism-based; conditions: salmonella enterica subsp. enterica serovar typhimurium; summary of the method: as §3
Salmonella typhimurium [16] = assay: Forward mutagenic activity in Salmonella Typhimurium […] assessed as mutant fraction at 1.25 mg/ml after 2 hrs in absence of rat S9 liver homogenate; type: toxicity, organism-based; conditions: salmonella enterica subsp. enterica serovar typhimurium; summary of the method: as §3
Salmonella typhimurium [17] = assay: Forward mutagenic activity in Salmonella Typhimurium […] assessed as mutant fraction at 1.25 mg/ml after 2 hrs in presence of rat S9 liver homogenate; type: toxicity, organism-based; conditions: salmonella enterica subsp. enterica serovar typhimurium; summary of the method: as §3
Salmonella typhimurium [18] = assay: Forward mutagenic activity in Salmonella Typhimurium […] assessed as mutant fraction at 2.5 mg/ml after 2 hrs in absence of rat S9 liver homogenate; type: toxicity, organism-based; conditions: salmonella enterica subsp. enterica serovar typhimurium; summary of the method: as §3
Salmonella typhimurium [19] = assay: Forward mutagenic activity in Salmonella Typhimurium […] assessed as mutant fraction at 2.5 mg/ml after 2 hrs in presence of rat S9 liver homogenate; type: toxicity, organism-based; conditions: salmonella enterica subsp. enterica serovar typhimurium; summary of the method: as §3
Salmonella typhimurium [20] = assay: Forward mutagenic activity in Salmonella Typhimurium […] assessed as mutant fraction at 5 mg/ml after 2 hrs in absence of rat S9 liver homogenate; type: toxicity, organism-based; conditions: salmonella enterica subsp. enterica serovar typhimurium; summary of the method: as §3
Salmonella typhimurium [21] = assay: Forward mutagenic activity in Salmonella Typhimurium […] assessed as mutant fraction at 5 mg/ml after 2 hrs in presence of rat S9 liver homogenate; type: toxicity, organism-based; conditions: salmonella enterica subsp. enterica serovar typhimurium; summary of the method: as §3
Biomphalaria glabrata [22] = assay: Molluscicidal activity against Biomphalaria glabrata assessed as mortality at 1.25 ppm after 24 hrs; type: functional; summary of the method: as §2
Biomphalaria glabrata [23] = assay: Molluscicidal activity against Biomphalaria glabrata assessed as mortality at 20 ppm after 24 hrs; type: functional; summary of the method: as §2
Salmonella typhimurium [24] = assay: Bactericidal activity against Salmonella Typhimurium […] assessed as survival at 0.58 mg/ml after 48 to 60 hrs in absence of rat S9 liver homogenate; type: functional, organism-based; conditions: Salmonella enterica subsp. enterica serovar Typhimurium
Summary of the method: (§4)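 Forward mutation assay in S. typhimurium TM677 carrying plasmid pKM101, without S-9. Bacteria were mixed with MEM, test substance added in DMSO, and incubated 2 h at 37°. The mix was quenched with PBS, pelleted, diluted and plated in triplicate without 8-azaguanine. Colonies were counted after 48–60 h at 37°. Survival was dilution-corrected and taken relative to a DMSO-only control.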

Salmonella typhimurium [25] = assay: Bactericidal activity against Salmonella Typhimurium […] assessed as survival at 5.8 mg/ml after 48 to 60 hrs in absence of rat S9 liver homogenate; type: functional, organism-based; conditions: Salmonella enterica subsp. enterica serovar Typhimurium; summary of the method: as §4
Salmonella typhimurium [26] = assay: Bactericidal activity against Salmonella Typhimurium […] assessed as survival at 0.5 mg/ml after 48 to 60 hrs in presence of rat S9 liver homogenate; type: functional, organism-based; conditions: Salmonella enterica subsp. enterica serovar Typhimurium, Liver S9 fraction
Summary of the method: (§5)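 TM677 (pKM101) forward mutation assay run with a 9000×g liver supernatant (S-9) from Aroclor 1254-pretreated rats. Test substance was added in DMSO and incubated 2 h at 37°, then quenched with PBS. Cells were pelleted, diluted and plated in triplicate without 8-azaguanine, and colonies counted after 48–60 h at 37°. Survival was dilution-corrected and taken relative to a DMSO solvent control.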

Salmonella typhimurium [27] = assay: Bactericidal activity against Salmonella Typhimurium […] assessed as survival at 50 mg/ml after 48 to 60 hrs in presence of rat S9 liver homogenate; type: functional, organism-based; conditions: Salmonella enterica subsp. enterica serovar Typhimurium, Liver S9 fraction; summary of the method: as §5
Salmonella typhimurium [28] = assay: Bactericidal activity against Salmonella Typhimurium […] assessed as survival at 0.058 mg/ml after 48 to 60 hrs in absence of rat S9 liver homogenate; type: functional, organism-based; conditions: Salmonella enterica subsp. enterica serovar Typhimurium; summary of the method: as §4

SMILES | Activity (Salmonella typhimurium [1]) [%] | Activity (Salmonella typhimurium [2]) [%] | Activity (Salmonella typhimurium [3]) [%] | Activity (Salmonella typhimurium [4]) [%] | Activity (Salmonella typhimurium [5]) [%] | Activity (Salmonella typhimurium [6]) [%] | Activity (Salmonella typhimurium [7]) | Activity (Salmonella typhimurium [8]) [%] | Activity (Salmonella typhimurium [9]) [%] | Activity (Salmonella typhimurium [10]) [%] | Activity (Salmonella typhimurium [12]) | Activity (Salmonella typhimurium [13]) | Activity (Salmonella typhimurium [14]) | Activity (Salmonella typhimurium [15]) | Activity (Salmonella typhimurium [16]) | Activity (Salmonella typhimurium [17]) | Activity (Salmonella typhimurium [18]) | Activity (Salmonella typhimurium [19]) | Activity (Salmonella typhimurium [20]) | Activity (Salmonella typhimurium [21]) | further results
CC(=O)N[C@H]1[C@H](O[C@H]2CC[C@]3(C)[C@H]4CC=C5[C@H]6CC(C)(C)CC[C@]6(C(=O)O)[C@H](O)C[C@@]5(C)[C@]4(C)CC[C@H]3C2(C)C)O[C@H](CO)[C@@H](O)[C@@H]1O | 100 | 100 | 100 | 100 | 100 | 200 | 100% | 100 | 100 | 100 | 4.9 | 3.2 | 5.4 | 3.1 | 5.4 | 2.6 | 4.7 | 2.9 | 4.7 | 4.6 | Activity (Biomphalaria glabrata [11]): 100%
CC(=O)N[C@H]1[C@H](O[C@H]2CC[C@]3(C)[C@H]4CC=C5[C@H]6CC(C)(C)CC[C@]6(C(=O)O)CC[C@@]5(C)[C@]4(C)CC[C@H]3C2(C)C)O[C@H](CO)[C@@H](O)[C@@H]1O [ARIDANIN] | 89 | 100 | 98 | 100 | 100 | 100 | 100% | 100 | 100 | 100 | 4.5 | 2.5 | 5.6 | 2.9 | 4.1 | 3.2 | 3.3 | 2.8 | 4.2 | 4 | Activity (Biomphalaria glabrata [22]): 100%
CC1(C)CC[C@]2(C(=O)O)[C@H](O)C[C@]3(C)C(=CC[C@@H]4[C@@]5(C)CC[C@H](OS(=O)(=O)O)C(C)(C)[C@@H]5CC[C@]43C)[C@H]2C1 | – | – | – | – | – | – | inactive | – | – | – | – | – | – | – | – | – | – | – | – | – | Activity (Biomphalaria glabrata [23]): Non-toxic; Activity (Salmonella typhimurium [24]): inactive; Activity (Salmonella typhimurium [25]): inactive; Activity (Salmonella typhimurium [26]): inactive; Activity (Salmonella typhimurium [27]): inactive; Activity (Salmonella typhimurium [28]): inactive
CC(=O)N[C@H]1[C@H](O[C@H]2CC[C@]3(C)[C@H]4CC=C5[C@H]6CC(C)(C)CC[C@]6(C(=O)O)CC[C@@]5(C)[C@]4(C)CC[C@H]3C2(C)C)O[C@H](CO[C@@H]2O[C@H](CO)[C@@H](O)[C@H](O)[C@H]2O)[C@@H](O)[C@@H]1O | 100 | – | 100 | – | 100 | – | – | 100 | – | 100 | 4.1 | – | 4.2 | – | 4 | – | 3.1 | – | 5 | – | Activity (Biomphalaria glabrata [23]): 100%
